# NF-kB expr up – activators of NF-kB expression in neurons, primary screen, cell-based, HTS | human neuronal cells, NF-kB reporter expression; hits give high values | fold change at 12.5 µM | 190,000 compounds, 1.6% hits | AID 1239, 2008; in the data active = fold change above about 3.3
# Pf gametocyte – late stage P. falciparum gametocyte viability inhibitors, primary screen, ATP luminescence, HTS. 150,000 compounds, 0.065% hits. inhibition, % at 10.9 µM. P. falciparum stage V gametocytes, 24 h;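 active = inhibition above the mean plus 3 SD of compounds within the control limits, set per campaign, cut at about 38% in these data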;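 also: 0% = DMSO wells and 100% = medium only without gametocytes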
# APP 5'UTR act – activators of APP 5'UTR luciferase reporter, primary screen, SH-SY5Y cells; activation, % at 2 µM; 190,000 compounds, 1% hits; AID 1276, 2008; SH-SY5Y APP 5'UTR luciferase reporter, luminescence; zero percent = DMSO vehicle wells;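 active = activation above a set limit, based on mean plus 3 SD of controls, cut at about 140% in these data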
# FLuc inh counter – firefly luciferase enzyme inhibitors, primary screen, artefact control for luciferase-based inhibitor screens, biochemical, luminescence, ATPLite | 200,000 compounds, 1.5% hits | 10 min | inhibition, % at 10 µM | Luciferin 4-monooxygenase (Photinus pyralis), P08659;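 active = inhibition above about 50% when tested at 10 µM, limit read from the data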
# Target sequence (P08659 whole entry, looked up): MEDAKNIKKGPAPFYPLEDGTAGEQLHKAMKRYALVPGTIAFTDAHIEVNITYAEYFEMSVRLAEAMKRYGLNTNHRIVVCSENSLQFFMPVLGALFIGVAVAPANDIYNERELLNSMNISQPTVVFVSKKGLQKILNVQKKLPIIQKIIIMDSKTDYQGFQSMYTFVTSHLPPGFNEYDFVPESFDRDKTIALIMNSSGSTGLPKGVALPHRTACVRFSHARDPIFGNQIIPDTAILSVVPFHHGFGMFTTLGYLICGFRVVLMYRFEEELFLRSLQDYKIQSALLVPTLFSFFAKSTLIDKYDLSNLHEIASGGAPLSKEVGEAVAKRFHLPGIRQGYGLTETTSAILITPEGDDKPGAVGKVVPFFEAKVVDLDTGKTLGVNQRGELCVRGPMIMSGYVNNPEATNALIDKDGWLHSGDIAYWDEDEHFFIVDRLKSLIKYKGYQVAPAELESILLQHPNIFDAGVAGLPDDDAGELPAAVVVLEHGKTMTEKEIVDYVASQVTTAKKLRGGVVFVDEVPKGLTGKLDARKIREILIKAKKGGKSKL
# STAT1 act – STAT1 signaling activators, primary screen, cell-based, HTS, luciferase reporter; AID 932, 2007; NIH 3T3 STAT1-luciferase reporter, IFN-gamma, luminescence; 100% = IFN-gamma alone, no compound; 200,000 compounds, 2.6% hits; activation (% of control), % at 5.5 µM;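 active = activation above the screen-wide mean activation plus 3 SD, cut at about 130% in these data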;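 also: raw ratio to IFN-gamma control signal so 100% means no change and 0% no light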
# FLuc stim CS – FLuc activators, initial screening, artefact control for FLuc-dependent activation tests, biochemical, ATPlite luminescence; AID 1027, 2008; ATPlite luciferase biochemical, 10 min; 0 = ATP-free wells, 1 = DMSO control; Luciferin 4-monooxygenase (Photinus pyralis), P08659; 200,000 tested, under 10 active; activation factor at 10 µM;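 active = luciferase activation factor, scaled between plate controls, of at least 2 with compound at 10 µM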
#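 Assay system: Luciferase/luciferin reagent mix; Medium: PBS as buffer for the ATP substrate; Dosing: test compounds dosed from 2 mM stocks in 100% DMSO; Times: 10 min, room temperature; Signal: luminescence from luciferase reaction; Read-out: luciferase activation; Controls: No-ATP low control, compound-free enzyme-plus-ATP high control.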
# * marks the source's active call; other numbers are inactive results; . = not tested or not shown. Sampled rows, rich in hits. Any-hit rate of the full collection: about 3.5%.
SMILES,NF-kB expr up,Pf gametocyte,APP 5'UTR act,FLuc inh counter,STAT1 act,FLuc stim CS
Cc1cccc(-n2ncc3c(NCCCO)ncnc32)c1,3.3,.,135*,53*,141*,0.5
CCOc1ccc(N2Cc3ncccc3C2=O)cc1,1.9,13,83,38,140*,0.6
C=CCN1C(=O)C(Cc2ccc(SC(F)F)cc2)SC1=Nc1ccc(C(=O)O)cc1 (configuration not stated),1,.,11,2,102,1
O=C(Nc1ccc2c(c1)OCO2)c1cc(C2CC2)on1,3.9*,.,61,47,146*,0.5
O=C(Nc1cccnc1)c1ccc(F)cc1,1.1,.,3,-2,99,1
Fc1ccc(-c2csc3ncnc(N4CCc5ccccc5C4)c23)cc1,0.39,-25,10,-1,101,1
O=C(Nc1ncccc1Cl)c1ccc2c(c1)OCCO2,2.9,-1,55,37,138*,0.6
CCOCCCNC(C(=O)Nc1ccc(OC)c(Cl)c1)c1ccccc1 (configuration not stated),1,.,169*,-4,100,1
Cc1ccc(NC2Nc3cc(C)nn3S2)c(C)c1 (configuration not stated),2.7,-4,62,20,142*,0.8
O=C(O)C1CCN(C(=O)CSc2nc3ccccc3s2)CC1,0.86,.,18,-2,97,1
Cc1ccnc(NC(=O)COc2ccccc2[N+](=O)[O-])c1,1.1,-10,150*,81*,108,0.2
O=C(O)CCC(=O)Nc1ccccc1C(=O)NCCc1ccccc1,1.8,8,27,1,135*,1
NC(=O)c1oc2ccccc2c1NC(=O)c1ccc(F)cc1,0.69,.,-4,2,95,1
O=C1CCC(=O)N1c1nc2nc(-c3ccccc3)cc(=O)n2[nH]1,1.1,.,2,-6,100,1.1
NC(=O)C1(N2CCCCC2)CCN(c2ccc3nnc(-c4ccccc4)n3n2)CC1,0.78,.,-3,-8,104,1.1
Cc1cc(NC(=O)c2ccc(Cl)cc2)c(C)cc1O,1.3,-2,21,53*,115,0.5
Cc1cccc2nc(COc3ccc4ccccc4c3Br)cn12,.,6,.,.,.,.
CC(=O)Nc1ccc2nc(-c3ccc(Br)o3)[nH]c2c1,1.5,-9,72,34,133*,0.7
CC(C)CC(=O)NCCCCc1ccccc1,1.2,-7,22,3,102,1
O=C(Nc1cc(Cl)cc(Cl)c1)C1CCCC1,.,-17,.,.,.,.
CC(C)(C)NS(=O)(=O)c1ccc(NS(=O)(=O)c2ccc(F)cc2)cc1,0.91,.,-7,-8,112,1.1
Clc1ccc(/C=N/c2c(-c3ccco3)nc3ccccn23)cc1,0.94,.,1,23,90,0.8
Cc1ccc(NC(=O)/C(C#N)=C(\N)C(Cl)(Cl)Cl)nc1,6.4*,.,34,83*,118,0.2
Nc1ccc(-n2nc3ccccc3n2)cc1,.,-8,.,.,.,.
CC(=O)Nc1ccc(SCC(=O)Nc2ccc(Cl)cn2)cc1,1.5,12,23,-3,103,1
SMILES,NF-kB expr up,Pf gametocyte,APP 5'UTR act,FLuc inh counter,STAT1 act,FLuc stim CS
Cc1oc2cc(OCc3cnn(-c4ccccc4)c3)ccc2c(=O)c1Oc1ccccc1F,0.78,4,.,-3,104,1
COc1cc(/C=N/Nc2ccccn2)ccc1O,.,-3,.,.,.,.
O=C(NCc1cccs1)c1cc(-c2ccncc2)nc2ccc(Br)cc12,0.73,.,-5,-5,98,1
CSc1ccc(/C=N/Nc2nc(C)cc(=O)[nH]2)cc1,1.5,-6,5,68*,110,0.3
O/C(=C\c1ccc2ccccc2n1)c1ccc(O)cc1O,8.1*,11,158*,83*,96,0.2
CC(=O)N(C)C(c1ccc(N(C)C)cc1)c1nnnn1-c1c(C)cccc1C (configuration not stated),1.1,18,10,-6,101,1.1
O=C1/C(=C/c2cccnc2)CCc2c1[nH]c1ccccc21,.,-52,76,11,103,0.9
COc1ccc(C2=NOC(Cn3nc(C(=O)NCc4ccccc4OC)cc3-c3ccccc3)C2)cc1 (configuration not stated),.,-5,.,.,.,.
COc1cc(/C=C/C(=O)CC(=O)/C=C/c2ccc(O)c(OC)c2)ccc1O,7.4*,.,-11,0,99,1
Cc1c(C(=O)O)cccc1-c1ccc(/C=C2/NC(=O)N(c3ccccc3)C2=O)o1,1.6,.,42,0,131*,1
O=c1c2c(nc3cc(-c4ccccc4Cl)[nH]n13)CCS2,2.1,.,120,74*,111,0.3
N/C(=N\OC(=O)COc1ccc(Cl)cc1Br)c1cccnc1,2.9,.,87,26,146*,0.7
O=C(/C=C/c1ccccc1O)c1ccc(Cl)cc1,1.9,.,25,18,93,0.8
COc1nc(Nc2ccc([N+](=O)[O-])cc2)nc(NC2CCCCC2)n1,0.61,-8,-4,-6,96,1.1
Cc1ccc(-n2nc3cc(C)c(N)cc3n2)cc1,3.9*,.,120,81*,107,0.2
Cc1ccc2oc(-c3cccc(NC(=O)C4CCCO4)c3)nc2c1 (configuration not stated),4*,.,56,30,140*,0.7
O=C(CSc1nc2ccc(Nc3nc(N4CCCC4)nc(N4CCCC4)n3)cc2s1)NCc1ccco1,.,6,.,.,.,.
Cn1c(N/N=C/c2cc3ccccc3nc2Cl)nc2ccccc21,1.1,6,121,96*,101,0
COc1ccc(S(=O)(=O)NC2CC2)cc1Cl,.,-9,.,.,.,.
CC1CCc2c(sc(NC(=O)COC(=O)C3CCCO3)c2C#N)C1 (configuration not stated),1.5,14,30,7,98,0.9
C(=C\c1ccc2ccccc2n1)/c1ccccc1,.,0,176*,.,.,.
CC(C)(CO)CNC(=O)CCc1nnc(CCCc2ccccc2)o1,1.6,-8,9,-2,106,1
O=C(COc1ccc2ccccc2c1)Nc1nccs1,6.5*,-8,190*,84*,84,0.2
CC1CC(C(=O)Nc2ccccc2)C(=O)O1 (configuration not stated),.,8,.,.,.,.
